Measurements: ChEMBL document CHEMBL1221229, “Phloroglucinol glycosides from the fresh fruits of Eucalyptus maideni” (J Nat Prod, 2010)
Active and inactive are the calls of the source. The rule behind the calls is not given here.

Key:
Human alphaherpesvirus 1 = experiment: Antiviral activity against HSV1 infected african green monkey Vero cells assessed as reduction of plaque formation after 3 days by using crystal violet stain; format: functional, organism-based
Outline: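 Vero cells in 24-well plates, grown 24 h, then infected with 30 PFU HSV-1 alongside serial sample dilutions in DMEM with 2% FBS (pH 7.2, NaHCO3/Hepes). The wells were overlaid with 1% methylcellulose medium and incubated 3 days. Monolayers were formalin-fixed and crystal violet-stained, and plaques counted by microscope. The 100% plaque-reducing concentration was read from graphic plots. Aciclovir was the positive control.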

[1] = Cytotoxicity against african green monkey Vero cells after 3 days by MTT assay; format: cell-based; settings: chlorocebus sabaeus, read-out: MNCC
Outline: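 Confluent Vero monolayers in 96-well plates were exposed in triplicate to serial sample dilutions in DMEM with 2% FBS (pH 7.2) for 3 days. MTT (5 mg/mL in PBS) was added for 4 h, and formazan was dissolved in DMSO with OD read at 540/630 nm. The value is the maximal concentration without cytotoxic effect relative to medium control.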

Row | SMILES | inhibition (Human alphaherpesvirus 1) | MNTC at 72 h [1] [µM] | TIC (Human alphaherpesvirus 1) [mM]
1 | CC(C)(O)[C@H]1CC=C(C(=O)OC[C@H]2O[C@@H](Oc3cc(C(=O)O)cc(O)c3O)[C@H](O)[C@@H](O)[C@@H]2O)CC1 | inactive | – | –
2 | O=c1cc(-c2ccc(O)c(O[C@@H]3O[C@H](CO)[C@@H](O)[C@H](O)[C@H]3O)c2)oc2cc(O)cc(O)c12 | inactive | 450 | –
3 | O=c1c(O[C@@H]2O[C@H](CO)[C@@H](O)[C@H](O)[C@H]2O[C@@H]2OC[C@@H](O)[C@H](O)[C@H]2O)c(-c2ccc(O)c(O)c2)oc2cc(O)cc(O)c12 | inactive | 370 | –
4 | CC(C)(O)[C@H]1CC=C(C(=O)OC[C@H]2O[C@@H](Oc3c(O)cc(C(=O)O)cc3O)[C@H](O)[C@@H](O)[C@@H]2O)CC1 | inactive | – | –
5 | O=c1c(O)c(-c2cc(O)c(O)c(O)c2)oc2cc(O)cc(O)c12 [MYRICETIN] | – | 310 | 0.31
6 | O=c1cc(-c2cc(O)c(O)c(O)c2)oc2cc(O)cc(O)c12 [TRICETIN] | inactive | 40 | –
7 | O=C(O)c1cc(O)c(O)c(O)c1 [GALLIC ACID] | inactive | 590 | –
8 | O=C[C@H](O)[C@@H](O)[C@H](O)[C@H](O)COC(=O)c1cc(O)c(O)c(O)c1 | inactive | 9 | –
9 | CC(C)(O)[C@H]1CC=C(C(=O)OC[C@H]2O[C@@H](OC(=O)[C@H]3CC[C@H](C(C)(C)O)CC3)[C@H](O)[C@@H](O)[C@@H]2O)CC1 | inactive | – | –
10 | CC(C)(O)C1CC=C(C(=O)O)CC1 (racemic) | inactive | > 1090 | –
11 | COc1cc([C@@H]2c3cc(O)c(OC)cc3C[C@H](CO)[C@H]2CO[C@@H]2O[C@H](CO)[C@@H](O)[C@H](O)[C@H]2O)ccc1O | inactive | – | –
12 | O=c1c(O[C@@H]2O[C@H](CO)[C@@H](O)[C@H](O)[C@H]2O)c(-c2ccc(O)c(O)c2)oc2cc(O)cc(O)c12 [ISOQUERCETIN] | inactive | 430 | –
13 | O=c1cc(-c2ccc(O)c(O)c2)oc2cc(O)cc(O)c12 [LUTEOLIN] | inactive | 700 | –
14 | COc1c(O)cc2c(=O)oc3c(O[C@@H]4O[C@@H](C)[C@H](O)[C@@H](O)[C@H]4O)c(O)cc4c(=O)oc1c2c34 | inactive | 430 | –
15 | O=c1c(O)c(-c2ccc(O)c(O)c2)oc2cc(O)cc(O)c12 [QUERCETIN] | – | < 20 | 0.33
16 | O=c1cc(-c2cc(O)c(O)c(O[C@@H]3O[C@H](CO)[C@@H](O)[C@H](O)[C@H]3O)c2)oc2cc(O)cc(O)c12 | inactive | 430 | –
